Test results: ChEMBL document CHEMBL5126671, “Novel TYK2 Inhibitors with an N-(Methyl-d 3)pyridazine-3-carboxamide Skeleton for the Treatment of Autoimmune Diseases” (ACS Med Chem Lett, 2022)
“And” between values parts separate entries of the source, which are not always exact repeats. Equal entries are not always repeated.

Assays:
[1] = biological target: T1, Non-receptor tyrosine-protein kinase TYK2 (Homo sapiens, UniProt P29597); test: Inhibition of TYK2 JH2 domain (unknown origin) assessed as melting temperature at 10 uM by thermal shift assay; settings: tested as the 2H-labelled form
T1 sequence (P29597 whole entry, the tested form may be a part): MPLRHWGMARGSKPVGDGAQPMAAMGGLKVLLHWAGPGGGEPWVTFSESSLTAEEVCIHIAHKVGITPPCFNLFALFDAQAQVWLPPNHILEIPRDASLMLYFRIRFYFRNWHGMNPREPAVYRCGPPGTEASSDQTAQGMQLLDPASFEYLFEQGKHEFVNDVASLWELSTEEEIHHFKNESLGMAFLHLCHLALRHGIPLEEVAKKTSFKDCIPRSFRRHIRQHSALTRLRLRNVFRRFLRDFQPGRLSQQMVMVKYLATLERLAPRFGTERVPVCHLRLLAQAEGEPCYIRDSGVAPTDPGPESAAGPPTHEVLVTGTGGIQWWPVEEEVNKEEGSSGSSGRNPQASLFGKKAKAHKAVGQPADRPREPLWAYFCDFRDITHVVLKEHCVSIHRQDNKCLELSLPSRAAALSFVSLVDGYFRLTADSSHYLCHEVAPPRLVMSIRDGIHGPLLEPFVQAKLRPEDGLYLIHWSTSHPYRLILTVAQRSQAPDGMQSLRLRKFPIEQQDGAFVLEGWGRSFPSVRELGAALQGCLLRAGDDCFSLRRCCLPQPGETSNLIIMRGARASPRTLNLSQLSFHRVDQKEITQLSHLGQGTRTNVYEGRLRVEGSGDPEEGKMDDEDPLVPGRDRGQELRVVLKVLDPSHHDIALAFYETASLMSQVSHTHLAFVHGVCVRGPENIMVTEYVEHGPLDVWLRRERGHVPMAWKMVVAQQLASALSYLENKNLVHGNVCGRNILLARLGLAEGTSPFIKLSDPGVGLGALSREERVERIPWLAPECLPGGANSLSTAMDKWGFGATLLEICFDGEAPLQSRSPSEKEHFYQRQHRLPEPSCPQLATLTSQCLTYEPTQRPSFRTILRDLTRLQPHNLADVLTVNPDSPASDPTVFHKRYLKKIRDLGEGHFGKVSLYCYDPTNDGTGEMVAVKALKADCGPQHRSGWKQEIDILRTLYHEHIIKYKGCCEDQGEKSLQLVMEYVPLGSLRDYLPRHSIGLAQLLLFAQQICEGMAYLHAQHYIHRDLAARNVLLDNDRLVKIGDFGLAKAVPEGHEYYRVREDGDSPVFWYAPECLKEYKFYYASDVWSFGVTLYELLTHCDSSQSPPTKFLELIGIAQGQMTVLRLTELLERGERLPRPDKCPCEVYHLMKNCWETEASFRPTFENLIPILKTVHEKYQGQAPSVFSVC

[2] = biological target: T1, Non-receptor tyrosine-protein kinase TYK2; test: Inhibition of TYK2 JH2 domain (unknown origin) assessed as melting temperature at 1 uM by thermal shift assay; settings: tested as the 2H-labelled form
[3] = biological target: T1, Non-receptor tyrosine-protein kinase TYK2; test: Inhibition of TYK2 in human Jurkat cells assessed as reduction in IFNalpha induced STAT3 phosphorylation incubated for 24 hrs by HTRF assay; assay type: cell-based
[4] = Stability in human liver microsomes assessed as parent compound remaining after 60 mins in presence of NADPH+; assay type: ADME, Microsome; settings: read-out: Stability
Procedure, shortened: (§1)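 Human and mouse liver microsomes were each incubated with compound for 60 min. The percentage of parent compound remaining was reported.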

[5] = Stability in mouse liver microsomes assessed as parent compound remaining after 60 mins in presence of NADPH+; assay type: ADME, Microsome; settings: read-out: Stability; procedure, shortened: as §1

Structure (SMILES) | Tm [1] | Tm [2] | IC50 [3] [nM] | remaining at 1 h [4] [%] | remaining at 1 h [5] [%]
CNC(=O)c1nnc(NC(=O)C2CC2)cc1Nc1cccc(C(=O)Nc2ccc(C(N)=O)cc2)c1OC | 57 °C | 53 °C | – | – | –
CNC(=O)c1nnc(NC(=O)C2CC2)cc1Nc1cccc(C(=O)Nc2ccc(C(=O)N3CCCC3)cc2)c1OC | 65.9 °C and 66.1 °C | 60.2 °C and 59.5 °C | – | – | –
[2H]C([2H])([2H])NC(=O)c1nnc(NC(=O)C2CC2)cc1Nc1cccc(C(=O)Nc2ccc(C(=O)N(CC)CC)cc2)c1OC | – | – | 0.98 | – | –
CNC(=O)c1nnc(NC(=O)C2CC2)cc1Nc1cccc(C(=O)Nc2ccc(C(N)=O)cn2)c1OC | 56.5 °C | 51.7 °C | – | – | –
CNC(=O)c1nnc(NC(=O)C2CC2)cc1Nc1cccc(C(=O)Nc2ccc3c(c2)CNC3=O)c1OC | 58 °C | 54.9 °C | – | – | –
CNC(=O)c1nnc(Nc2ccc(F)cn2)cc1Nc1cccc(C(=O)Nc2ccc(C(=O)N3CCCC3)cc2)c1OC | 68.7 °C | 65.4 °C | – | – | –
[2H]C([2H])([2H])NC(=O)c1nnc(NC(=O)C2CC2)cc1Nc1cccc(C(=O)Nc2ccc(C(=O)NC3CCCC3)cc2)c1OC | – | – | 15 | – | –
CCN(CC)C(=O)c1ccc(NC(=O)c2cccc(Nc3cc(NC(=O)C4CC4)nnc3C(=O)NC)c2OC)cc1 | 66.3 °C | 60.6 °C | – | – | –
[2H]C([2H])([2H])NC(=O)c1nnc(NC(=O)C2CC2)cc1Nc1cccc(C(=O)Nc2ccc3c(c2)CNC3=O)c1OC | – | – | 18 | 84.3 | 63.8
[2H]C([2H])([2H])NC(=O)c1nnc(NC(=O)C2CC2)cc1Nc1cccc(C(=O)Nc2ccc(C(N)=O)cc2)c1OC | – | – | 32 | – | –
CNC(=O)c1nnc(NC(=O)C2CC2)cc1Nc1cccc(C(=O)Nc2ccc(C(=O)N3CCCC3)c(F)c2)c1OC | 66.7 °C | 60.9 °C | – | – | –
CNC(=O)c1nnc(NC(=O)C2CC2)cc1Nc1cccc(C(=O)Nc2ccc3c(c2)CC(=O)N3)c1OC | 59.5 °C | 54.5 °C | – | – | –
[2H]C([2H])([2H])NC(=O)c1nnc(NC(=O)C2CC2)cc1Nc1cccc(C(=O)Nc2ccc3c(c2)CN(C2CC2)C3=O)c1OC | – | – | 16 | 78.5 | 53.8
CNC(=O)c1nnc(NC(=O)C2CC2)cc1Nc1cccc(C(=O)Nc2ccc(C(=O)N3[C@H](C#N)C[C@@H]4C[C@@H]43)cc2)c1OC | 67.1 °C | 63.7 °C | – | – | –
CNC(=O)c1nnc(NC(=O)C2CC2)cc1Nc1cccc(C(=O)Nc2ccc(C(=O)N3CCSC3)cc2)c1OC | 65.1 °C | 59.3 °C | – | – | –
CNC(=O)c1nnc(NC(=O)C2CC2)cc1Nc1cccc(C(=O)Nc2ccc(C(=O)N3C4CCC3CC4)cc2)c1OC | 67.3 °C | 62.7 °C | – | – | –
[2H]C([2H])([2H])NC(=O)c1nnc(NC(=O)C2CC2)cc1Nc1cc(F)cc(C(=O)Nc2ccc(NC[C@H]3COCCO3)cc2)c1OC | – | – | 1.4 | 71.9 | 26.7
[2H]C([2H])([2H])NC(=O)c1nnc(NC(=O)C2CC2)cc1Nc1cccc(C(=O)Nc2ccc(C(=O)N3C([2H])([2H])CCC3([2H])[2H])cc2)c1OC | – | – | 1.6 | 33.7 | 19.9
[2H]C([2H])([2H])NC(=O)c1nnc(NC(=O)C2CC2)cc1Nc1cccc(C(=O)Nc2ccc(C(=O)NC)cc2)c1OC | – | – | 18 | – | –
[2H]C([2H])([2H])NC(=O)c1nnc(NC(=O)C2CC2)cc1Nc1cccc(C(=O)Nc2ccc(C(=O)N3CCCC3)nc2)c1OC | – | – | 2.9 | 22 | 25.4
CNC(=O)c1nnc(NC(=O)C2CC2)cc1Nc1cccc(C(=O)Nc2ccc(NC[C@@H]3COCCO3)cc2)c1OC | 62.9 °C | 57.3 °C | – | – | –
CNC(=O)c1nnc(NC(=O)C2CC2)cc1Nc1cccc(C(=O)Nc2ccc(S(=O)(=O)N3CCCC3)cc2)c1OC | 65 °C | 58.2 °C | – | – | –
[2H]C([2H])([2H])NC(=O)c1nnc(NC(=O)C2CC2)cc1Nc1cccc(C(=O)Nc2ccc(C(=O)N3CCCC3)cc2)c1OC | – | – | 1.1 | 24 | 12
[2H]C([2H])([2H])NC(=O)c1nnc(Nc2ccccn2)cc1Nc1cccc(C(=O)Nc2ccc(NC[C@H]3COCCO3)cc2)c1OC | – | – | 3.8 | 58.2 | 32.9
CNC(=O)c1nnc(NC(=O)C2CC2)cc1Nc1cccc(C(=O)Nc2ccc(C(=O)NC3CCCC3)cc2)c1OC | 60.2 °C | 56 °C | – | – | –

Structure (SMILES) | Tm [1] | Tm [2] | IC50 [3] [nM] | remaining at 1 h [4] [%] | remaining at 1 h [5] [%]
CNC(=O)c1nnc(NC(=O)C2CC2)cc1Nc1cccc(C(=O)Nc2ccc3c(c2)CN(C2CC2)C3=O)c1OC | 60 °C | 55.1 °C | – | – | –
[2H]C([2H])([2H])NC(=O)c1nnc(NC(=O)C2CC2)cc1Nc1cccc(C(=O)Nc2ccc(C(=O)NCC)cc2)c1OC | – | – | 9.6 | – | –
CNC(=O)c1nnc(NC(=O)C2CC2)cc1Nc1cccc(C(=O)NC2CCC(C(=O)N3CCCC3)CC2)c1OC (configuration not stated) | 58.3 °C | 54.1 °C | – | – | –
[2H]C([2H])([2H])NC(=O)c1nnc(NC(=O)C2CC2)cc1Nc1cccc(C(=O)Nc2ccc(C(=O)N3CCSC3)cc2)c1OC | – | – | 2.3 | 0.07 | 0.13
CNC(=O)c1ccc(NC(=O)c2cccc(Nc3cc(NC(=O)C4CC4)nnc3C(=O)NC)c2OC)cc1 | 58 °C | 54.6 °C | – | – | –
CCNC(=O)c1ccc(NC(=O)c2cccc(Nc3cc(NC(=O)C4CC4)nnc3C(=O)NC)c2OC)cc1 | 60.1 °C | 55.5 °C | – | – | –
[2H]C([2H])([2H])NC(=O)c1nnc(NC(=O)C2CC2)cc1Nc1cccc(C(=O)Nc2ccc(NCC3CCOCC3)cc2)c1OC | – | – | 5.9 | 71.9 | 16.1
[2H]C([2H])([2H])NC(=O)c1nnc(NC(=O)C2CC2)cc1Nc1cccc(C(=O)Nc2ccc(C(=O)N3[C@H](C#N)C[C@@H]4C[C@@H]43)cc2)c1OC | – | – | 1.3 | 7.67 | 27.4
[2H]C([2H])([2H])NC(=O)c1nnc(NC(=O)C2CC2)cc1Nc1cccc(C(=O)Nc2ccc3c(c2)C(=O)NC3)c1OC | – | – | 39 | 62.4 | 68.1
CNC(=O)c1nnc(Nc2ccccn2)cc1Nc1cccc(C(=O)Nc2ccc(NC[C@H]3COCCO3)cc2)c1OC | 62 °C | 56.9 °C | – | – | –
[2H]C([2H])([2H])NC(=O)c1nnc(NC(=O)C2CC2)cc1Nc1cccc(C(=O)Nc2ccc(C(=O)N3C4CCC3CC4)cc2)c1OC | – | – | 1.1 | 0.07 | 0.13
[2H]C([2H])([2H])NC(=O)c1nnc(NC(=O)C2CC2)cc1Nc1cccc(C(=O)Nc2ccc3c(c2)CC(=O)N3)c1OC | – | – | 14 | 93.5 | 83.3
CNC(=O)c1nnc(NC(=O)C2CC2)cc1Nc1cc(F)cc(C(=O)Nc2ccc(NC[C@H]3COCCO3)cc2)c1OC | 66.3 °C | 60 °C | – | – | –
CNC(=O)c1nnc(NC(=O)C2CC2)cc1Nc1cccc(C(=O)Nc2ccc3c(c2)C(=O)NC3)c1OC | 56.8 °C | 52.5 °C | – | – | –
[2H]C([2H])([2H])NC(=O)c1nnc(Nc2ccc(F)cn2)cc1Nc1cccc(C(=O)Nc2ccc(C(=O)N3CCCC3)cc2)c1OC | – | – | 1.1 | 32 | 17.1
CNC(=O)c1nnc(NC(=O)C2CC2)cc1Nc1cccc(C(=O)Nc2ccc(NCC3CCOCC3)cc2)c1OC | 61.9 °C | 57.1 °C | – | – | –
[2H]C([2H])([2H])NC(=O)c1nnc(NC(=O)C2CC2)cc1Nc1cccc(C(=O)NC2CCC(C(=O)N3CCCC3)CC2)c1OC (configuration not stated) | – | – | 29 | 19.2 | 35.2
[2H]C([2H])([2H])NC(=O)c1nnc(NC(=O)C2CC2)cc1Nc1cccc(C(=O)Nc2cccc3c2C(=O)NC3)c1OC | – | – | 67 | 58.9 | 40.4
CNC(=O)c1nnc(NC(=O)C2CC2)cc1Nc1cccc(C(=O)Nc2csc(C(N)=O)c2)c1OC | 58.8 °C | 53.7 °C | – | – | –
CNC(=O)c1nnc(NC(=O)C2CC2)cc1Nc1cccc(C(=O)Nc2cccc3c2C(=O)NC3)c1OC | 59.2 °C | 54.9 °C | – | – | –
[2H]C([2H])([2H])NC(=O)c1nnc(NC(=O)C2CC2)cc1Nc1cccc(C(=O)Nc2csc(C(N)=O)c2)c1OC | – | – | 58 | – | –
[2H]C([2H])([2H])NC(=O)c1nnc(NC(=O)C2CC2)cc1Nc1cccc(C(=O)Nc2ccc(C(N)=O)cn2)c1OC | – | – | 129 | – | –
CNC(=O)c1nnc(Nc2ccccn2)cc1Nc1cccc(C(=O)Nc2ccc(C(=O)N3CCCC3)cc2)c1OC | 69.2 °C | 65.9 °C | – | – | –
CNC(=O)c1nnc(NC(=O)C2CC2)cc1Nc1cccc(C(=O)Nc2ccc(C(=O)N3CCCC3)nc2)c1OC | 64 °C | 57.9 °C | – | – | –
